Assay results: PubChem BioAssay AID504733 (Southern Research Specialized Biocontainment Screening …, 2011)

Tested on: E. coli UTI89 capsule, orcinol OD572
Assay: E. coli capsule biogenesis inhibitors, orcinol readout, confirmation, orthogonal assay, orcinol colorimetric, UTI89 strain, 100 µM (AID 504733)
Settings: at 100 µM; hits give low values
How it was run: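 Test system: Uropathogenic E. coli UTI89 or its capsule-export mutant ΔkpsM; medium: pH 5 Tris buffer for capsule release; dosing: one 100 µM compound dose; incubation: hydrolysis step 1 h, 80 °C, pH 2; measured by: orcinol colorimetric reaction, absorbance at 572 nm; controls: untreated cultures without compound and capsule-export mutant ΔkpsM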

Row | SMILES | capsule formation
1 | O=C(ONc1ccc(N=NC(=O)c2ccccc2O)cc1)c1ccccc1 | 16%
2 | COc1ccc2nc(NC(=O)c3ccc(Br)s3)sc2c1 | 24.5%
3 | O=C(NCc1cc([N+](=O)[O-])ccc1O)c1cccnc1Sc1ccccc1Cl | 18.6%
4 | O=C(Nc1ccncc1)c1ccc2ncsc2c1 | 19.1%
5 | CC1=NN2C(=N)/C(=C\c3ccc(SCc4ccco4)o3)C(=O)N=C2S1 | 20.2%
6 | CCOc1ccc(-c2cc(NC(=O)c3c(F)cccc3F)c(C(=O)O)s2)cc1 | 9.04%
